Screening results (PubChem BioAssay)
AI-2 QS modul – Vibrio harveyi AI-2 quorum sensing modulation | hit rate 0.4% among 300,000 | activity change, % at 7.5 µM | Vibrio harveyi JMH597 AI-2 luminescence/OD600 ratio, 9 h; active compounds read low; strain lacks LuxN and CqsS sensors; 0 = neutral-control median; in the data active = activity change below about -75%, passing the limit was not always enough;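 also: luminescence divided by OD600 gain over 9 h not by final OD600 alone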
m5-HT2A agonist – agonists of mouse serotonin 5-HT2A receptor (HTR2A); P35363; CHO-K1 mHTR2A beta-arrestin complementation, luminescence; percent of 30 µM serotonin response; activation, % at 7.6 µM; hit rate 0.66% among 360,000; AID 624169;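 active = activation above a run cutoff, the mean activation of all tested compounds plus 3 SD, cut at about 14% in these data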;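 also: 0% = plate median of compound wells and 100% = 30 µM serotonin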
MsrA inhibitor – bovine MsrA inhibition | purified bovine MsrA, absorbance read-out | inhibition, % at 15.5 µM | hit rate 0.75% among 360,000 | AID 651718; in the data active = inhibition above about 4.5%;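 also: 0% = vehicle wells with enzyme and 100% = reference inhibitor wells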
AHR act – activators of human aryl hydrocarbon receptor; activation, % at 5 µM; AHR-responsive luciferase reporter cells, luminescence; hit rate 2.5% among 320,000; P35869; AID 2796; in the data active = activation above about 47%;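 also: 0% = vehicle wells and 100% = reference agonist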
Tb MetRS inh – blocks T. brucei methionyl-tRNA synthetase activity. purified T. brucei MetRS, ATP depletion, Kinase-Glo luminescence. inhibition, % at 11.9 µM. hit rate 0.4% among 360,000;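 active = inhibition above a per-plate cutoff of the control wells' mean inhibition plus 3 SD, cut at about 5.5% in these data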;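 also: 0% = DMSO wells median and 100% = median of wells with control inhibitor compound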
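Material – parasite MetRS enzyme · Medium – HEPES-MgCl2-KCl buffer plus DTT, spermine, BSA, pyrophosphatase · Reagent – ATP, methionine and E. coli bulk tRNA substrates · Times – 15 min enzyme-compound preincubation, 2 h reaction, 10 min detection, 25 °C · Measured by – luminescence of leftover ATP · Evaluation – percent inhibition relative to median high and low control wells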
MsrA act – bovine methionine sulfoxide reductase A activation. purified bovine MsrA, absorbance read-out. activation, % at 10.6 µM. hit rate 0.3% among 360,000. AID 602163; in the data active = activation above about 7.5%;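 also: 0% = vehicle and 100% = reference activator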
OPRM1 ag – counter-screen for mouse HTR2A agonists: human mu opioid receptor agonists | activation, % at 9.3 µM | U2OS OPRM1 beta-arrestin PathHunter, luminescence; DMSO 0%, DAMGO 9.3 µM 100% | hit rate 5.3% among 2,300 | shares compounds with m5-HT2A agonist;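 active = mean activation above the mean of DMSO-only wells plus 3 SD, cut at about 0.5% in these data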
Target sequence (P35372 whole entry, looked up): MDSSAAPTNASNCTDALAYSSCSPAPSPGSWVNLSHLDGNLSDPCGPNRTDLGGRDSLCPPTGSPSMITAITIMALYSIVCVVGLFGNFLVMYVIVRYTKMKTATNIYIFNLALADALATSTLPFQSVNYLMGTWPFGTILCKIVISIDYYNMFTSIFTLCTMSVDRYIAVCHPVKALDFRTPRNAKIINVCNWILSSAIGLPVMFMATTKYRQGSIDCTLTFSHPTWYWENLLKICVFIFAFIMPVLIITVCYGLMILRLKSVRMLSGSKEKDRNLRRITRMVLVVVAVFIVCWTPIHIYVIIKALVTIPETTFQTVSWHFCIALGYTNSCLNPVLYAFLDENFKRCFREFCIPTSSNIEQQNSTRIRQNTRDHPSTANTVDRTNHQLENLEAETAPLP
HTR2A ag conf – mouse HTR2A agonism confirmed; shares compounds with m5-HT2A agonist; CHO-K1 PathHunter beta-arrestin recruitment, luminescence; DMSO 0%, 30 µM serotonin 100%; activation, % at 7.6 µM; hit rate 19% among 2,300; AID 624381;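 active = mean activation across triplicates above the hit threshold derived in the original primary screen, cut at about 15% in these data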
Starred values were filed as active, the others as inactive. In the library only some 4.4% were active in any assay of this set; here they are far more common.

What do the screens show for `CCCCn1c(N)c(N(CC(C)C)C(=O)C2CCN(C(=O)c3ccc(F)cc3)CC2)c(=O)[nH]c1=O`?
AI-2 QS modul: -0.5; m5-HT2A agonist: 0.0; MsrA inhibitor: -0.1; AHR act: 7.2; Tb MetRS inh: -0.7; MsrA act: -3.9

How did NC(=O)C1CCN(CC(=O)c2c[nH]c3ccc(F)cc23)CC1 do in these assays?
AI-2 QS modul: 11.9; m5-HT2A agonist: -0.5; MsrA inhibitor: 0.4; AHR act: 8.2; Tb MetRS inh: 4.5; MsrA act: -2.4

How did COc1cc(CN2CCN(c3ccccc3F)CC2)cc(OC)c1O do in these assays?
AI-2 QS modul: 26.6; m5-HT2A agonist: 16.0*; MsrA inhibitor: 2.1; AHR act: -0.5; Tb MetRS inh: -1.2; MsrA act: -13.6; OPRM1 ag: -0.5; HTR2A ag conf: 30.5*

How did CCOc1cc(N2CCOCC2)c(OCC)cc1NC(=O)CN1C(=O)N(C)C2(CCCCC2)C1=O do in these assays?
m5-HT2A agonist: 4.9; MsrA inhibitor: -0.5; AHR act: 3.5; Tb MetRS inh: 0.1; MsrA act: -6.6

How did CC(C)(C)C1CCN2CCCC(c3ccccc3)(C1)C2=O (centres undefined) do in these assays?
m5-HT2A agonist: -2.3; MsrA inhibitor: 0.8; Tb MetRS inh: -1.0; MsrA act: -4.0

How did O=C(OCc1ccccc1)N1Cc2ccnnc2CC1c1ccccc1-c1ccc(C(F)(F)F)cc1 (centres undefined) do in these assays?
MsrA inhibitor: 1.3

Results for Cc1ccc(C(=O)N2CCC[C@@H]2C(=O)N2CCC[C@H]2C(=O)NCc2ccccc2)cc1C ?
MsrA inhibitor: -0.6

Results for COC(=O)C[C@@H]1C[C@@H]2c3cc(NC(=O)NC4CCCCC4)ccc3O[C@@H]2[C@H](CO)O1 ?
m5-HT2A agonist: 2.0; MsrA inhibitor: 3.0; Tb MetRS inh: -1.1; MsrA act: -1.1

How did O=C1CN(C(=O)C2CCC(=O)N(CCc3ccc(Cl)cc3)C2)CCN1 (centres undefined) do in these assays?
AI-2 QS modul: 28.3; m5-HT2A agonist: 16.7*; MsrA inhibitor: -0.4; AHR act: -0.5; Tb MetRS inh: 0.0; MsrA act: -2.7; OPRM1 ag: -0.6; HTR2A ag conf: 2.2

How did CCOC(=O)c1ccc(NC(=O)CSCC(=O)OCC(=O)c2ccccc2)cc1 do in these assays?
AI-2 QS modul: 8.4; m5-HT2A agonist: 14.9*; MsrA inhibitor: -0.8; AHR act: 9.7; Tb MetRS inh: 0.5; MsrA act: -3.8; OPRM1 ag: -0.2; HTR2A ag conf: -2.9

Results for Cn1c(C(=O)Nc2ccc3c(c2)OCCO3)cc2sccc21 ?
AI-2 QS modul: 25.1; m5-HT2A agonist: -1.7; MsrA inhibitor: 1.0; AHR act: 42.5; Tb MetRS inh: -1.4; MsrA act: -7.8

How did c1ccc(N2CCN(c3nnc(Cc4cccnc4)c4ccccc34)CC2)nc1 do in these assays?
AI-2 QS modul: -9.1; m5-HT2A agonist: 17.2*; MsrA inhibitor: 0.5; AHR act: 25.4; Tb MetRS inh: -0.6; MsrA act: -11.8; OPRM1 ag: -0.5; HTR2A ag conf: 3.4

Results for O=C(NCCN1CCOCC1)c1c(Cl)cccc1Cl ?
AI-2 QS modul: -9.9; m5-HT2A agonist: 0.9; MsrA inhibitor: -1.0; AHR act: 0.9; Tb MetRS inh: -1.0; MsrA act: -0.4

What do the screens show for `COC(=O)C1=C(C)N(Cc2ccc(F)cc2)C(=S)NC1c1ccc(Cl)cc1` (centres undefined)?
MsrA inhibitor: 0.3

Results for CCN(C(=O)CSc1nc(C)nc2sc(C)c(C)c12)c1ccc(F)cc1 ?
m5-HT2A agonist: 11.2; MsrA inhibitor: 1.1; AHR act: 0.1; Tb MetRS inh: -0.3; MsrA act: 0.1

Results for Cn1c(=O)c2c(nc(Oc3ccccc3N)n2C)n(C)c1=O ?
AI-2 QS modul: 19.0; m5-HT2A agonist: 16.0*; MsrA inhibitor: -0.1; Tb MetRS inh: -0.1; MsrA act: -2.3; OPRM1 ag: -0.3; HTR2A ag conf: -3.5

What do the screens show for `Cc1ccc(C)c(NC(=O)CCN2CCOCC2)c1`?
AI-2 QS modul: 28.4; m5-HT2A agonist: 19.7*; MsrA inhibitor: -0.3; AHR act: 0.3; Tb MetRS inh: -0.9; MsrA act: -0.3; OPRM1 ag: -0.3; HTR2A ag conf: -0.1

What do the screens show for `CCC(C)n1c(SCC(=O)NCc2ccco2)nnc1-c1cccc(S(=O)(=O)N2CCOCC2)c1` (centres undefined)?
AI-2 QS modul: 15.6; m5-HT2A agonist: 15.0*; MsrA inhibitor: -1.2; AHR act: 1.5; Tb MetRS inh: -0.6; MsrA act: -8.6; OPRM1 ag: -0.6; HTR2A ag conf: -0.8

How did CCN(CC)C(=O)Cn1cc(C(=O)C(=O)N2CCN(C)CC2)c2ccccc21 do in these assays?
AI-2 QS modul: 4.2; m5-HT2A agonist: 16.4*; MsrA inhibitor: 1.0; AHR act: 5.9; Tb MetRS inh: -0.5; MsrA act: -9.1; OPRM1 ag: -0.7; HTR2A ag conf: 0.3

What do the screens show for `O=C(CN(c1ccc(F)cc1)S(=O)(=O)c1ccc2c(c1)OCCO2)N1CCOCC1`?
AI-2 QS modul: 7.3; m5-HT2A agonist: 25.4*; MsrA inhibitor: 0.7; AHR act: 4.5; Tb MetRS inh: -0.8; MsrA act: -1.0; OPRM1 ag: -0.6; HTR2A ag conf: -2.5

Results for CCc1cccc(CC)c1NC(=O)COC(=O)C1(C)CC1(Cl)Cl (centres undefined) ?
AI-2 QS modul: 15.5; m5-HT2A agonist: 16.7*; MsrA inhibitor: -0.6; AHR act: 1.0; Tb MetRS inh: -1.0; MsrA act: -9.2; OPRM1 ag: -0.6; HTR2A ag conf: -3.9

How did CCCC(=O)N1CC2(C)CN(C(=O)CCC)CC(CCC)(C1)C2=O do in these assays?
AI-2 QS modul: 1.4; m5-HT2A agonist: 15.5*; MsrA inhibitor: 0.9; AHR act: 0.5; Tb MetRS inh: -0.2; MsrA act: 2.6; OPRM1 ag: -0.6; HTR2A ag conf: -4.1

What do the screens show for `CCOCCCNC(=S)N(Cc1ccccc1)Cc1nc2ccccc2c(=O)[nH]1`?
AI-2 QS modul: 28.8; m5-HT2A agonist: -4.0; MsrA inhibitor: 0.6; AHR act: -0.8; Tb MetRS inh: 0.5; MsrA act: -4.8
